Results published in ChEMBL document CHEMBL1811786, “Identification of MK-5710 ((8aS)-8a-methyl-1,3-dioxo-2-[(1S,2R)-2-phenylcyclo- propyl]-N-(1-phenyl-1H-pyrazol-5-yl)hexahydro-imidazo[1,5-a]pyrazine-7(1H)-carboxamide), a potent smoothened antagonist for use in Hedgehog pathway dependent malignancies, part 2” (Bioorg Med Chem Lett, 2011).

Legend:
[1] = Inhibition of Voltage-gated sodium channel at 30 uM
Mus musculus [2] = assay: Inhibition of Shh pathway in mouse medulloblastoma allograft model assessed as reduction in tumor Gli-1 mRNA expression at 80 mg/kg, po administered as single dose; type: functional, organism-based; parameters: dose 80 mg/kg; details: TDE = time-dependent effect
How it was run: (§1)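 Tumor-bearing medulloblastoma mice given a single oral 80 mg/kg dose. Tumor biopsies taken at timepoints up to 24 h; Hh-pathway inhibition measured as reduction of Gli-1 mRNA.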

Mus musculus [3] = assay: Toxicity in mouse medulloblastoma allograft model assessed as adverse effects at 120 mg/kg, po bid for 3 weeks; type: organism-based; parameters: dose 120 mg/kg, route oral; details: in vivo, 504 h
How it was run: (§2)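 Primary mouse medulloblastoma allograft, subcutaneous. Mice randomized when tumors averaged 400 mm³. Oral dosing for 3 weeks, bid at 40, 80, 120 or 160 mg/kg, or 80 mg/kg qd. Compound given as a suspension in 0.24% SDS/0.5% Methocel, with a BID vehicle control. Tumor volume tracked over days; body weight, physical signs and mortality monitored.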

Cytochrome P450 2C9 = Cytochrome P450 2C9 (Homo sapiens, UniProt P11712); assay: Inhibition of CYP2C9; type: ADME
[4] = Volume of distribution at steady state in rat; type: ADME, organism-based; details: in vivo, read-out: Vdss
Cytochrome P450 2D6 = Cytochrome P450 2D6 (Homo sapiens, UniProt P10635); assay: Inhibition of CYP2D6; type: ADME
[5] = Oral bioavailability in dog; type: ADME, organism-based, Canis lupus familiaris; details: in vivo
Mus musculus [6] = assay: Inhibition of Shh pathway in mouse medulloblastoma allograft model assessed as reduction in tumor Gli-1 mRNA expression at 80 mg/kg, po administered as single dose measured after 8 hrs; type: functional; how it was run: as §1
Rattus norvegicus = organism: Rattus norvegicus; assay: Clearance in rat; type: ADME, organism-based; details: in vivo
Canis familiaris [7] = assay: Toxicity in iv dosed vagotomized dog assessed as change in cardiovascular parameters; type: organism-based, Canis lupus familiaris, Heart; details: in vivo
Mus musculus [8] = assay: Toxicity in mouse medulloblastoma allograft model assessed as adverse effects at 40 mg/kg, po bid for 3 weeks; type: organism-based; parameters: dose 40 mg/kg, route oral; details: in vivo, 504 h; how it was run: as §2
[9] = Half life in rat; type: ADME, organism-based; details: in vivo
Mus musculus [10] = assay: Toxicity in mouse medulloblastoma allograft model assessed as adverse effects at 80 mg/kg, po qd for 3 weeks; type: organism-based; parameters: dose 80 mg/kg, route oral; details: in vivo, 504 h; how it was run: as §2
Mus musculus [11] = assay: Inhibition of Shh pathway in mouse medulloblastoma allograft model assessed as reduction in tumor Gli-1 mRNA expression at 80 mg/kg, po administered as single dose measured after 6 hrs; type: functional; how it was run: as §1
Mus musculus [12] = assay: Toxicity in mouse medulloblastoma allograft model assessed as adverse effects at 80 mg/kg, po bid for 3 weeks; type: organism-based; parameters: dose 80 mg/kg, route oral; details: in vivo, 504 h; how it was run: as §2
Canis familiaris [13] = assay: Toxicity in iv dosed vagotomized dog assessed as change in hemodynamic parameters; type: organism-based, Canis lupus familiaris; details: in vivo
Protein smoothened [14] = molecular target: T1, Protein smoothened (Homo sapiens, UniProt Q99835); assay: Displacement of BODIPY-cyclopamine from human Smo expressed in HEK293 cells in presence of 20% normal human serum; type: cell-based
How it was run: (§3)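 Competition binding: displacement of fluorescently labeled bodipy-cyclopamine from recombinant human Smo expressed in HEK-293 cells. Run in 2% fetal calf serum and, separately, in 20% normal human serum. IC50 values are means of at least five experiments.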

[15] = Cmax in iv dosed dog; type: ADME, organism-based, Canis lupus familiaris; parameters: route intravenous; details: in vivo
Mus musculus [16] = assay: Toxicity in mouse medulloblastoma allograft model assessed as adverse effects at 160 mg/kg, po bid for 3 weeks; type: organism-based; parameters: dose 160 mg/kg, route oral; details: in vivo, 504 h; how it was run: as §2
Mus musculus [17] = assay: Inhibition of Shh pathway in mouse medulloblastoma allograft model assessed as reduction in tumor Gli-1 mRNA expression at 80 mg/kg, po administered as single dose measured after 4 hrs; type: functional; how it was run: as §1
[18] = Volume of distribution at steady state in dog; type: ADME, organism-based, Canis lupus familiaris; details: in vivo, read-out: Vdss
Canis familiaris [19] = organism: Canis familiaris; assay: Clearance in dog; type: ADME, organism-based, Canis lupus familiaris; details: in vivo
Cytochrome P450 3A4 = Cytochrome P450 3A4 (Homo sapiens, UniProt P08684); assay: Inhibition of CYP3A4; type: ADME
hERG (KCNH2) = hERG (KCNH2) (Homo sapiens, UniProt Q12809); assay: Inhibition of human ERG at 30 uM
Protein smoothened [20] = molecular target: T1, Protein smoothened; assay: Displacement of BODIPY-cyclopamine from human Smo expressed in HEK293 cells in presence of 2% fetal calf serum; type: cell-based; how it was run: as §3
[21] = Half life in dog; type: ADME, organism-based, Canis lupus familiaris; details: in vivo
[22] = Oral bioavailability in rat; type: ADME, organism-based; details: in vivo

T1 sequence (Q99835 whole entry): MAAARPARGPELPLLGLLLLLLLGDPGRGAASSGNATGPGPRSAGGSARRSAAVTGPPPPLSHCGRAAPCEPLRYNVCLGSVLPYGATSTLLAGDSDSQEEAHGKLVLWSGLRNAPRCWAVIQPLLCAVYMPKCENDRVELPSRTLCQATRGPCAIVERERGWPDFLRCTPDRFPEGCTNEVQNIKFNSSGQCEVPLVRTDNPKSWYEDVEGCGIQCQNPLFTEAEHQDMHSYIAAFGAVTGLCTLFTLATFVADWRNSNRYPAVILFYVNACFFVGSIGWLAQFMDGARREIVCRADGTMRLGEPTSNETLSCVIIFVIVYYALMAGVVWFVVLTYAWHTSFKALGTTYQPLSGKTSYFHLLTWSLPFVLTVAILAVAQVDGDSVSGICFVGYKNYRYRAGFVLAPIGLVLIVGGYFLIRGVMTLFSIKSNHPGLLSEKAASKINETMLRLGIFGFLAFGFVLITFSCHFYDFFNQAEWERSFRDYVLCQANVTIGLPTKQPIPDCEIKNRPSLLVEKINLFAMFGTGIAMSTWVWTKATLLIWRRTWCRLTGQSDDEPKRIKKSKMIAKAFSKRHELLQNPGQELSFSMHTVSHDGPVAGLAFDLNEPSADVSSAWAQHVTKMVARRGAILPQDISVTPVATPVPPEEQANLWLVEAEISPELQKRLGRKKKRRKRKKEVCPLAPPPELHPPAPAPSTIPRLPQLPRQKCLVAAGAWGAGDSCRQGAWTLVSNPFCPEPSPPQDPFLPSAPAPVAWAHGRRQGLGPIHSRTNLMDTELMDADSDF
Cytochrome P450 3A4, sequence (P08684 whole entry): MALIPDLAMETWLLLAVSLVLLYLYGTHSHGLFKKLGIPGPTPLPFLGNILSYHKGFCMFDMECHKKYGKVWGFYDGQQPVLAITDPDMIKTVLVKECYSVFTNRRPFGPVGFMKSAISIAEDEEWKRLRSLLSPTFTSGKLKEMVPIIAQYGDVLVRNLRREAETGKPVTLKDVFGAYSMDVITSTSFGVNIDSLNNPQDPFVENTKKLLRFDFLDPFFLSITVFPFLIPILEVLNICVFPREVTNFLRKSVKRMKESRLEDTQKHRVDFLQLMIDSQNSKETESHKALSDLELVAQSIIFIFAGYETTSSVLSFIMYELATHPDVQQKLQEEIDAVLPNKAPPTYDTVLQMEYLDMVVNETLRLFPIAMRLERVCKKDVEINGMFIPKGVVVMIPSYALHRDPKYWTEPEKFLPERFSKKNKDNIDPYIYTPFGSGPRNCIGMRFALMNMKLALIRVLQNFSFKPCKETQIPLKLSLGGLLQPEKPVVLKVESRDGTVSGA
Cytochrome P450 2D6, sequence (P10635 whole entry): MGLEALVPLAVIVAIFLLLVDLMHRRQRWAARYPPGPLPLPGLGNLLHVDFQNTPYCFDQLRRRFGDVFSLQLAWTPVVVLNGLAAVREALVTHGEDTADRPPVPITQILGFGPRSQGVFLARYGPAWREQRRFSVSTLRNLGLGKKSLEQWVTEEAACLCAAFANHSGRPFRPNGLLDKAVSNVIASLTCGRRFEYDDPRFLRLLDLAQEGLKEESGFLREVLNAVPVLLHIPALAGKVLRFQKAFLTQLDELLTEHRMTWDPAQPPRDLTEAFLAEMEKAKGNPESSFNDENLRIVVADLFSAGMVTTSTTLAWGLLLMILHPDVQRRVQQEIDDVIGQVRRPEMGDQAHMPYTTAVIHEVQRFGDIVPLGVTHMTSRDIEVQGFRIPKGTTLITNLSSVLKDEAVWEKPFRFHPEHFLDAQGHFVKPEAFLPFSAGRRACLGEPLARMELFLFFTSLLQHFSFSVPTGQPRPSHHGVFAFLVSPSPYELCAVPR
Cytochrome P450 2C9, sequence (P11712 whole entry): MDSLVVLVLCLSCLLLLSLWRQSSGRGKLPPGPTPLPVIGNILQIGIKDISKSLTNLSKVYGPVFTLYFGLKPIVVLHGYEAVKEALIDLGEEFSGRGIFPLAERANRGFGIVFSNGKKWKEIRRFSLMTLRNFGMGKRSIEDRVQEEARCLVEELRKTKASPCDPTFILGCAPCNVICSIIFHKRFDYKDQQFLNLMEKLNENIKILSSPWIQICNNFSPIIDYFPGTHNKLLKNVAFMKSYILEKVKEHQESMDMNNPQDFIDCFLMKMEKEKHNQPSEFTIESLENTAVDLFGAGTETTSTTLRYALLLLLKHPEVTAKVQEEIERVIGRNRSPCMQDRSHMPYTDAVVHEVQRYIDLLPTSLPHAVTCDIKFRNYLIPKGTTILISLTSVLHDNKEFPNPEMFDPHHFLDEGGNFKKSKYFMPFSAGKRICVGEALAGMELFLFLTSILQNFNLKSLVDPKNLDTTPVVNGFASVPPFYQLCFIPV
hERG (KCNH2), sequence (Q12809 whole entry): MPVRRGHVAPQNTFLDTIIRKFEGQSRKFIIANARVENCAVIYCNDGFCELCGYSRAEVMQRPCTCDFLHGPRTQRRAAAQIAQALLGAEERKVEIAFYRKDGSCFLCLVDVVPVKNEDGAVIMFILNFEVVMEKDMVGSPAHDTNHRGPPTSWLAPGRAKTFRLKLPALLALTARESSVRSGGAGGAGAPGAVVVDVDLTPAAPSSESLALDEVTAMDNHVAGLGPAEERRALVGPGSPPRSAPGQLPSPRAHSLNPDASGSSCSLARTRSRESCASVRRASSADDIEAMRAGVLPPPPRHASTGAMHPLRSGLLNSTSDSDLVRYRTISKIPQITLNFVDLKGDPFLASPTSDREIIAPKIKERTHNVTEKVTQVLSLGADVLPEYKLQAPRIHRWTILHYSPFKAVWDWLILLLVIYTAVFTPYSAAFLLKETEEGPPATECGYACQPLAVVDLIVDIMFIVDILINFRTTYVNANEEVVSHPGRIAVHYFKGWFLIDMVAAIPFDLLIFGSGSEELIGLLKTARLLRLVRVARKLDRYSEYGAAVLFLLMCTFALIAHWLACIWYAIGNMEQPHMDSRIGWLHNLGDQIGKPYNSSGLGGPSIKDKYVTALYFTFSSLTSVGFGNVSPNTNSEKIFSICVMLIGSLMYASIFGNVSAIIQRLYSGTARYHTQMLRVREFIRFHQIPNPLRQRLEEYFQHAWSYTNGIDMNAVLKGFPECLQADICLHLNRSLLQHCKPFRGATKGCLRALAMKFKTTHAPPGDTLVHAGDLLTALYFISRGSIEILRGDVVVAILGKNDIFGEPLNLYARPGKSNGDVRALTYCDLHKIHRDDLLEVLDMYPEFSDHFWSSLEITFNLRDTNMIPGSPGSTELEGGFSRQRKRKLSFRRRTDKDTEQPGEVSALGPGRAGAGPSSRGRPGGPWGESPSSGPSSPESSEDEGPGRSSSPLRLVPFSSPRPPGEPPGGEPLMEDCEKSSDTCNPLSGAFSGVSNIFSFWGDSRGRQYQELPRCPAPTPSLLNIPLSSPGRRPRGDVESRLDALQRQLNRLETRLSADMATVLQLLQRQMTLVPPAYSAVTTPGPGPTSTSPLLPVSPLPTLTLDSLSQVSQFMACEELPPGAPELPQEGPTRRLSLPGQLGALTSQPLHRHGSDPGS

- inhibition [1]: 45%
- IC50 (Cytochrome P450 2C9): > 40000 nM
- Vd [4]: 2.9 L/kg
- IC50 (Cytochrome P450 2D6): > 40000 nM
- bioavailability [5]: 52%
- clearance (Rattus norvegicus): 22 mL/min/kg
- half-life [9]: 5.1 h
- IC50 (Protein smoothened [14]): 22 nM
- Cmax [15]: 16 µM
- Vd [18]: 2 L/kg
- clearance (Canis familiaris [19]): 22 mL/min/kg
- IC50 (Cytochrome P450 3A4): > 40000 nM
- IC50 (Protein smoothened [20]): 13 nM
- half-life [21]: 1.1 h
- bioavailability [22]: 40%
SMILES: C[C@@]12CN(C(=O)Nc3ccnn3-c3ccccc3)CCN1C(=O)N([C@H]1C[C@@H]1c1ccccc1)C2=O
- inhibition (Mus musculus [2]): tde
- Activity (Mus musculus [3]): Non-toxic
- inhibition in vivo at 80 mg/kg (Mus musculus [6]): > 85%
- Activity (Canis familiaris [7]): Non-toxic
- Activity (Mus musculus [8]): Non-toxic
- Activity (Mus musculus [10]): Non-toxic
- inhibition in vivo at 80 mg/kg (Mus musculus [11]): > 85%
- Activity (Mus musculus [12]): Non-toxic
- Activity (Canis familiaris [13]): Non-toxic
- Activity (Mus musculus [16]): Non-toxic
- inhibition in vivo at 80 mg/kg (Mus musculus [17]): 77%
- inhibition at 30 µM (hERG (KCNH2)): 27%
